A short description of experiment [1]: Cytotoxicity against human NCI60 cells. The class given is functional. In a few lines:
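NCI 60-cell-line screen covering leukemia, NSCLC, colon, CNS, melanoma, ovarian, renal, prostate and breast lines. Five doses spanning 5 log10, top concentration 32 μM. Percent growth and mean optical density measured per NCI protocol. OD plotted against concentration to give GI50, TGI and LC50, reported as median (range) over up to 59 lines.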

Experiment [2] relates to Salmonella typhimurium. Nature of the experiment: Antimicrobial activity against Salmonella enterica Typhimurium C587 by CLSI method. It is filed as functional, organism-based. The conditions noted are these: Salmonella enterica subsp. enterica serovar Typhimurium. The essentials:
(§1)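 Broth MIC determination following Clinical and Laboratory Standards Institute methods. Panel: Gram-positive S. aureus C622, MRSA C623, S. epidermidis C960, B. subtilis C971, E. faecalis C625; Gram-negative S. enterica Typhimurium C587, E. coli C498, P. aeruginosa H187. Activity read as minimum inhibitory concentration.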

Experiment [3] deals with Escherichia coli. Nature of the experiment: Antimicrobial activity against Escherichia coli C498 by CLSI method. It is filed as functional, organism-based. In a few lines: as §1
Experiment [4] has as its system Pseudomonas aeruginosa. Nature of the experiment: Antimicrobial activity against Pseudomonas aeruginosa H187 by CLSI method. The class given is functional, organism-based. In a few lines: as §1
The subject of experiment [5] is Staphylococcus epidermidis. The experiment is described as follows: Antimicrobial activity against Staphylococcus epidermidis C960 by CLSI method. The class given is functional. The essentials:
as §1

Experiment [6] relates to Staphylococcus aureus. Nature of the experiment: Antimicrobial activity against methicillin-resistant Staphylococcus aureus isolate C623 by CLSI method. It is filed as functional.
The test system of experiment [7] is Nucleic Acid. Nature of the experiment: Binding affinity to Escherichia coli pUC19 DNA assessed as relaxation of supercoiled DNA at 100 uM by agarose gel electrophoresis. The class given is nucleic-acid assay. The essentials: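 DNA in 10 mM Tris-Cl pH 8.5, diluted into Tris pH 7.4 (final 5 mM) and NaCl (final 50 mM). Jadomycin added without copper; volume 20 μL; 2 h at 37 °C. Quenched with loading buffer, electrophoresed on 1% agarose containing ethidium bromide (0.75 μg mL−1), 30 min at 8 V cm−1 in 1× TAE. UV visualization.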

Experiment [8] has as its system Nucleic Acid. The experiment is described as follows: Binding affinity to Escherichia coli pUC19 DNA assessed as relaxation of supercoiled DNA at 0.1 to 100 uM by agarose gel electrophoresis in presence of Cu ions. It is filed as nucleic-acid assay. The essentials: (§2)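 DNA supplied in 10 mM Tris-Cl pH 8.5, diluted into Tris pH 7.4 (final 5 mM) plus NaCl (final 50 mM). Jadomycins premixed 1:1 with Cu(OAc)2 added; final volume 20 μL. Incubated 2 h at 37 °C, quenched with loading buffer, run on 1% agarose with ethidium bromide (0.75 μg mL−1), 30 min at 8 V cm−1 in 1× TAE. Bands visualized by UV transillumination.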

In experiment [9] the test system is Nucleic Acid. Nature of the experiment: Binding affinity to Escherichia coli pUC19 DNA assessed as relaxation of supercoiled DNA by agarose gel electrophoresis in presence of Cu ions. The class given is nucleic-acid assay. In a few lines:
as §2

pEC50: −log10 of the molar value. Activity calls are given as the source filed them.

One may read the GI50 as the concentration that inhibits growth by half. Broadly, the LC50 is the concentration lethal to half of the exposed cells or organisms. Read a low LC50 as a more lethal substance. What is called TGI is the concentration giving total growth inhibition. The term MIC denotes the smallest concentration in the dilution series that meets the test's criterion for growth inhibition. Low values mean inhibition by little substance, high ones a need for much substance. One may read the pEC50 as the EC50 on a negative log10 scale, so that one unit is a factor of ten. `CCC[C@@H]1C(=O)OC2c3cc(C)cc(O)c3C3=C(C(=O)c4c(O[C@H]5C[C@@H](O)[C@@H](O)[C@H](C)O5)cccc4C3=O)N21` (mixture of isomers) showed a GI50 in experiment [1] of 4.9 µM. Also, the LC50 in experiment [1] turned out to be 19 µM. The TGI in [1] is 10 µM. The outcome in [2], in experiment [3], in [4] and in [7] was inactive. The MIC in experiment [5] turned out to be 4 µg/mL; in experiment [6], 32 µg/mL. For the same molecule, the Activity entry in [8] was “Dose-dependent effect”. The negative-log EC50 (pEC50) in experiment [9] is 4.07.

Turning to `CCCC[C@@H]1C(=O)OC2c3cc(C)cc(O)c3C3=C(C(=O)c4c(O[C@H]5C[C@@H](O)[C@@H](O)[C@H](C)O5)cccc4C3=O)N21` (mixture of isomers), the GI50 in experiment [1] was determined as 4.2 µM. In experiment [1], the LC50 turned out to be 18 µM. The molecule further had a TGI in [1] of 8.7 µM. The result in experiment [2], in [3], in experiment [4] and in experiment [7] was inactive. The MIC in [5] stood at 4 µg/mL; in experiment [6], 32 µg/mL. Moreover, in [8], the Activity entry is “Dose-dependent effect”. Also, the pEC50 in [9] is 3.84.

(Values after ChEMBL document CHEMBL1938389, “Jadomycins derived from the assimilation and incorporation of norvaline and norleucine” (J Nat Prod, 2011).)
